According to ChEMBL document CHEMBL1121461, “Synthesis and diuretic profile of 3-(3-amino-1,2,4-oxadiazol-5-yl)-5-chloro-2,6-pyrazinediamine, an amiloride-type diuretic” (J Med Chem, 1980):
Values joined by “and” are separate entries in the source; they are usually repeats but may differ in a detail not shown here. Identical values can stand only once.

Columns and labels:
Canis familiaris [1] = species on record: Canis familiaris; assay: Compound was tested for diuretic activity in urine volume in dog; assay type: ADME, organism-based, Canis lupus familiaris; settings: in vivo
How it was run: (§1)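 Six normotensive trained dogs (10.2-17.9 kg; five for 10 mg/kg runs), oral dosing at 5 or 10 mg/kg, each preceded by placebo control test. Normal saline 100 mL given subcutaneously right after dosing. Bladder emptied by catheter at onset and 2, 4, 6 h; kept in metabolism cages; total urine volume recorded, Na+ and K+ of aliquot by flame photometry.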

Rattus norvegicus [2] = assay: Compound was tested for diuretic activity against peroral dose of 100 mg/kg in rat; assay type: ADME, organism-based, Urine; design: dose 100 mg/kg, route oral; settings: in vivo, po
How it was run: (§2)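 Rats, four per group (eight in one case), given oral 50 mL/kg 0.2% NaCl load together with test agent by mouth; placed in metabolism cages, urine collected 3 h. Urine volume expressed as % of load; total Na+ and K+ (mequiv × 100) in the 3-h sample by flame photometry. Vehicle controls run alongside; significance p < 0.05, p < 0.01.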

Rattus norvegicus [3] = assay: Compound was tested for diuretic activity against peroral dose of 5 mg/kg in rat; assay type: ADME, organism-based, Urine; design: dose 5 mg/kg, route oral; settings: in vivo, po; how it was run: as §2
Rattus norvegicus [4] = assay: Compound was tested for diuretic activity against peroral dose of 50 mg/kg in rat; assay type: ADME, organism-based, Urine; design: dose 50 mg/kg, route oral; settings: in vivo, po; how it was run: as §2
[5] = Compound was tested for diuretic activity in potassium content of the 3-h sample was measured by flame photometry; assay type: ADME, Urine; how it was run: as §2
Rattus norvegicus [6] = species on record: Rattus norvegicus; assay: Compound was tested for diuretic activity in potassium content of the 3-h sample was measured by flame photometry in rat; assay type: ADME, organism-based, Urine; settings: in vivo
How it was run: (§3)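 Rats, four per dose group, given oral 0.2% NaCl load (50 mL/kg) together with test agent orally; placed in metabolism cages, urine collected 3 h. Na+ and K+ content of the 3-h sample by flame photometry; output as % of load and total mequiv × 100, compared against concurrent controls.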

[7] = Compound was tested for diuretic activity in sodium content of the 3-h sample was measured by flame photometry; assay type: ADME, Urine; design: unit not given beside the values; how it was run: as §2
Rattus norvegicus [8] = assay: Compound was tested for diuretic activity against peroral dose of 10 mg/kg in rat; assay type: ADME, organism-based, Urine; design: dose 10 mg/kg, route oral; settings: in vivo, po; how it was run: as §3
Rattus norvegicus [9] = species on record: Rattus norvegicus; assay: Compound was tested for diuretic activity in sodium content of the 3-h sample was measured by flame photometry in rat; assay type: ADME, organism-based, Urine; design: unit not given beside the values; settings: in vivo; how it was run: as §2
Canis familiaris [10] = species on record: Canis familiaris; assay: Compound was tested for diuretic activity urine volume in dog; assay type: ADME, organism-based, Canis lupus familiaris; settings: in vivo; how it was run: as §1
Rattus norvegicus [11] = assay: Compound was tested for diuretic activity against peroral dose of 25 mg/kg in rat; assay type: ADME, organism-based, Urine; design: dose 25 mg/kg, route oral; settings: in vivo, po; how it was run: as §2
Canis familiaris [12] = assay: Compound was tested for diuretic activity in urine volume in dogs at a dose of 5 mg/kg; assay type: ADME, organism-based, Canis lupus familiaris; design: dose 5 mg/kg; settings: dog, in vivo
How it was run: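 Six normotensive trained dogs (10.2-17.9 kg), each given a placebo control test before each run. Oral dosing, then 100 mL normal saline injected subcutaneously. Bladder emptied by catheter at onset and 2, 4, 6 h after dosing; dogs in metabolism cages. Total urine volume recorded; Na+ and K+ of an aliquot by flame photometry.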

Row | Load (Canis familiaris [12]) | SMILES | urine vol (Canis familiaris [1]) [%] | Load (Rattus norvegicus [2]) [%] | Load (Rattus norvegicus [3]) [%] | Load (Rattus norvegicus [4]) | Diuretic activity [5] | Diuretic activity (Rattus norvegicus [6]) | Diuretic activity [7] | Load (Rattus norvegicus [8]) | Diuretic activity (Rattus norvegicus [9]) | urine vol (Canis familiaris [10]) [%] | Load (Rattus norvegicus [11]) [%]
1 | – | Cl.N=C(N)NC(=O)c1nc(Cl)c(N)nc1N.O.O [AMILORIDE HYDROCHLORIDE] | 91.2 | 59.7 | 94 | 64.9% and 76.2% | 1.1 and 1.4 and 1.7 | 1.5 and 1.7 and 1.6 and 1.1 | 33.6 and 24.9 and 27.9 and 32.9 | 96.8% | 38 [middle of 4 runs] | 88.2 | 82.1
2 | 91% and 76.8% | Nc1noc(-c2nc(Cl)c(N)nc2N)n1 | – | 100.4 | 81.1 | 103% and 83.9% | – | 1.1 and 2 and 1.8 and 1.9 and 2.1 | 23.5 and 21.2 and 40 | 88.8% and 96.9% | 24.7 and 33.8 and 42.7 and 41.6 | – | 93.3
